Published values gathered from unrelated publications.
CYP2D6: Cytochrome P450 2D6 (CYP2D6, Homo sapiens, UniProt P10635)

CC[C@@H]1CN(C(=O)NCC(F)(F)F)C[C@@H]1c1cnc2cnc3[nH]ccc3n12 — AUC(0-inf) (beagle dog, plasma; oral, 1 mg/kg, single dose): 582 ng·h/mL
CCn1c(=O)c(-c2cc(NC(=O)Nc3ccccc3)c(F)cc2Br)cc2cnc(NC)cc21 — AUC(0-inf) (beagle dog, plasma; oral, 5 mg/kg, single dose): 4030 ng·h/mL
COCCc1ccc(OCC(O)CNC(C)C)cc1 (stereo not shown) — AUC(0-t) (CYP2D6; human, plasma; oral, 100 mg, single dose, healthy volunteers): 758 ng·h/mL
COc1cc2c3c(n(CCCN4CCOCC4)c(=O)c2cc1OC)-c1cc2c(cc1C3=O)OCO2 — half-life (female beagle dog, plasma; intravenous, 10 mg/m², infusion): 8 h
Cc1nc(-c2cnc(NC(C)C)n(C)c2=O)ccc1Oc1ccnc(-c2cnn(C)c2)c1 — AUC(0-t) (male beagle dog, plasma; oral, 3 mg/kg): 7030 ng·h/mL
C#C[C@]1(CO)O[C@@H](n2cnc3c(N)nc(F)nc32)C[C@@H]1O — CC50 (Ca-Ski; cell growth or viability, MTT; 24 h): > 50 µg/mL
CC(C)(O)c1coc(S(=O)(=O)NC(=O)Nc2c3c(cc4c2CCC4)CCC3)c1 — viability (J774.A1; cell growth or viability, MTT; 10 µM, 4 h): 94.9%
CNC(=O)c1cc(Oc2ccc(NC(=O)Nc3ccc(Cl)c(C(F)(F)F)c3)cc2)ccn1 — viability (WM 266-4; cell growth or viability, MTT; 1.6 µg, 48 h): 58.5%
Oc1c(-n2ccnn2)cnn1-c1cc(N2CCOCC2)ncn1 — half-life (female dog, plasma; oral, 1.5 mg/kg): 2.2 h
Cc1ccc(C(CS(=O)(=O)c2ccccc2)=NNc2nc(C)c(N=Nc3cccc(C)c3)s2)cc1 — viability (WM 266-4; cell growth or viability, MTT; 1.6 µg, 48 h): 52.6%
CCOC(=O)C1CCN(C(=O)c2ccc(N(CC)Cc3cnc4nc(N)nc(N)c4n3)cc2)CC1 — inhibition (CYP2D6; enzyme activity, inhibitor, luciferase; 10 µM): -4.18%
NC(=S)NN=C(CS(=O)(=O)c1ccccc1)c1ccc(F)cc1 — viability (WM 266-4; cell growth or viability, MTT; 1.6 µg, 48 h): 48.6%
COC(=O)C1CCN(C(=O)c2cccc(NCc3cnc4nc(N)nc(N)c4n3)c2)CC1 — inhibition (CYP2D6; enzyme activity, inhibitor, luciferase; 10 µM): -11.1%
